The RNAGym collection of RNA variant scans (doi:10.1126/science.aae0568)
Variants at the floor of the assay were thinned out.

B1: tRNA (parent)
chain: GUUCCGUUGGCGUAAUGGUAACGCGUCUCCCUCCUAAGGAGAAGACUGCGGGUUCGAGUCCCGUACGGAACG

Variants of: B1
Test: yeast fitness relative to wild type (ratio to wild type); higher = fitter; tRNA-Arg(CCU), competitive growth, 37 C, YPD
Method in brief: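 Variants of the tRNA-Arg(CCU) gene were chemically synthesised with a 3% per-site mutation rate across 69 sites and placed at the native genomic locus in Saccharomyces cerevisiae. Six parallel replicates of the pooled strains were competed in YPD at 37°C for 24 hours, and gene amplicons from the start and end populations were read by 100-nucleotide paired-end sequencing. Darwinian fitness relative to wild type was derived from changes in genotype frequencies. Genotypes required ≥ 100 starting reads, and estimates < 0.5 were set to 0.5.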

Row | Variant | yeast fitness
1 | GAUCCGUUGGCGUAAUGGUAACGCGUCUCCCUCCUAAGGAGAAGACUGCGGGUUCAAGUCCCGUACGGAACG | 0.898
2 | GUUCCGUAGGCGUAAUGGUAAUGCGUCUCCCUCCUAAGGAGAAGACUGCGGGUUCAAGACCCGUACGGAACG | ≤ 0.5
3 | GUUCCGUUGGCGCAAUGGUAACGCGUCACCCUCCUAAGGAGAAGACUGCGGGUUCGAGUCCUGUAAGGAACG | ≤ 0.5
4 | GUUCCAUUGGCGUAAUGGUAACGCGUCUCCCUCCUAAGGAGCAGACUGCGGGGUCGAGUCCCGUACCGAACG | ≤ 0.5
5 | GUUCCGAUGGCGUAGUGGUAACACGUCUCCCUCCUAAGGAGAAGACUGCGGGUUCGAGUCCCCUACGGAACG | 0.557
6 | GUUGCGUUGGCGUAAUGGUAACGCGUCUCCCUCUUAAGGAGAAGACUGCGGGUUCGAGUCCCAUACGGAACG | ≤ 0.5
7 | GUUCCGUUGGCGUAAUGGUAACGCGUCUCCCUCCUAAGGAGAAGACUGCGGGUGCGAGUCCCCUACGGCACG | 0.535
8 | GUUCCGCUAGCGUAAUGGUAACGGGUCUCCCUCCUAAGGAGAAGUCUGAGGGAUCGAGUCCCGUACGGAACG | 0.681
9 | GUUCCGUUGGCGUAAUGGUAACGCGUCUCCCUCCUAAGGAGAAGACUGCGGGUUCGAGUCACCUACGGAACG | 0.618
10 | GUUCCGUUGGCGUAAUGGUAACGCGUCUCCCUCCUAAGGUGAAGACUGUGGGUUCGAGUCUCGUACGGAGCG | ≤ 0.5
11 | GUACCGUUGGCGUAAUGGUAACGCGUCUCCCUCCUAAGGCGAAGACUGCGGGUUCGAGUUCGGUACGGAACG | ≤ 0.5
12 | GUUCCGUUGGCGUAAUGGUAACGCGUCUCGCUCCUAAGGAGAAGACUGAGGGCUCGAGUCCCGUACGGAACG | 0.563
13 | GUUCCGUUGGCGUAAUGGUAACGCGUCUCCCUCCUAAGGAGAGGACUGUGGGUUCGAGUCCCGUACGGAACG | 0.9
14 | GUUCCGUUGGCGUAAUGGUAACGCGUCUCCGUCCUAAGGAAAAGACUGCGGCUUCGAGUCCCGUUCCGAACG | ≤ 0.5
15 | GUUCCGUUGGCGUAAUGGUAACGUGUCUCCAUAUUAAGGAGAAGAAUGCGGGUUCGAGUCCCGUACGGCACG | 0.546
16 | GUUCCCUUGGCGUAAUGGUAACGCGUCUCCCUCCUAAGGAGAAGACUGCGGGCUCGAGUCCCGUGCGGAACG | ≤ 0.5
17 | GUUCCGUUGGCGUAAUGGUAACGCGUCUCCCUCAUAAGGAGUAGACUGCGGGUUCGACUACUGUACGGAACG | 0.571
18 | GUUCCGUUGGCGUAAUGGUAACGGGUCUCCAUUCAAAGGAGAAGACUGCGGGUUCGGGUCCCGUACGGAACG | 0.529
19 | GUUCCGUUGGCGUAAUGGUAACGCGUCUCCCUCCUAAGGAGAAGACUGCAGGUUCGAGUCCCGUACGGACCG | 0.823

Row | Variant | yeast fitness
20 | GUUCCGUUGGCGUAAUGGUAACGUGUCUCCCUCCUAAGGAGAAGACUGCGGGUUCGGGUCCCGUACGGAACG | 0.809
21 | GUUCCGUUGACGUAAUAGAAACGCGUCUUCCUCGUAAGGAGAAGACUGCGGGUUCGAGUCCCGUACGGAACG | ≤ 0.5
22 | GUUCCGUUGGCGUAAUGGUAACGCGUCUGCCUCCUAAGGAGAAGACAGCGGGUUCGAGUCCCGUAAGGAACG | 0.532
23 | GUUCCGUUGGCGUAAUGGUAACGCAUCUCCCUCCUAAGGAGAAGACGGAGGGUUCGAGUCCCGUACGGAACG | 0.548
24 | GUUCCGUAGGCGUAAUGGUAACACGUCUCCCUCCUAAGGAGAAGACUGCGGGUUCGAGUCCCGUACGGAACG | 0.597
25 | GUUCCGUUGGCGUAAUGGUAACGGGUUUCCCUCCUAAGGUGAAGACUGCGGGUUCGGGUCCGGUACGGAACG | ≤ 0.5
26 | GUUCCGUUGGCGUAAUGGUAUCGCGUCUCCCGCCUAGGGAGAAGGCUGCGGGUUAGAGUCCCGUACGGAACG | ≤ 0.5
27 | GUUUCGUUGGCGUAAUGGUAACGCGUCUCCCUCCUAAGGAGAUGACUGCGGGUUCGAGUCCCGUACGGAACG | 0.963
28 | GUUCCGUUGGCGUAAUGGUAACGGGUCUCCCUCCUAAGGAGAAGACUGCGGGUUCGAGUCCCGUACGAAACG | 0.653
29 | GUUCUGUUGGCGUAAUGGUGAGGCGUCUACCUCCUAAGGAGAAGUCUGCGGGUUCGAGUCCCGUACGGAACG | 0.563
30 | GUUCCGUUGGCGUAAUGGUAACCCGUCUCCCUCCUAGGGAGUAGACUCUGGGUUCGAGUCCCGUACGGAACG | ≤ 0.5
31 | GAUCCGUUGGGGUAAUGGUAACGCGUCUCCCUCCUAAGGAGAAGACUGCGGGUUCGUGUCCCGUAUGGAACG | 0.588
32 | GUUCCGUUGGCGUAAUGGUAACGCGUCUCCCUCCUAAGGAGAUGACUACGGGUUCGAGUCCAGUAGGGAACG | 0.533
33 | GUUCCGUUGGCGUAAUGCUAACACCUCUCCCUCCUAGGGAGAAGACUGCGGGUUCGAGUCCCGUGCGGAACG | ≤ 0.5
34 | GUUCCGUUGGCGUCAUGGUAACGCGUCUCCCUCCUAAGGAGAAGACUGCGGGCUCGAGUCCCGUACGGAACG | 0.713
35 | GUUGCCUUGGCGUAAUGGUAACGCGUCUCCCUCGUAAGGAGGAGACUGCGGGUUCGAGUCCCCUACGGAACG | ≤ 0.5
36 | GUUCCGUUGGCGUAAUGAUAUCGCGUCUCCCACCUAAGGAGAAGACUGCGGGUUCAAGUCCCGUACGGAACG | 0.561
37 | GUUCCGUUGGCGUAAUGGUAACGCGUCUCCAUCCAUAGGAGAAGACCGCGGGUUCGAGUCCCGUAUGGAACG | ≤ 0.5
38 | GUUCCGUUGGCGUAAUGGUAUCGCGUCUCCCUCCUAAGGAGAAGACUGCGGCUUCGGGUCUCGUACGGAACG | ≤ 0.5
